According to ChEMBL document CHEMBL1821632 (2011):
Calls of active or inactive are those of the source. No cut-off for these calls is given here.

Legend:
[1] = tested on: Lipid bilayer; test: Binding affinity to dipalmitoyl phosphatidyl choline lipid bilayer assessed as decrease in pre-transition temperature by DSC technique
[2] = tested on: Lipid bilayer; test: Binding affinity to dipalmitoyl phosphatidyl choline lipid bilayer assessed as decrease in pre-transition temperature at compound to lipid molar ratio of 1:1 by DSC technique
How it was run: (§1)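 DPPC bilayers carried additive at additive:lipid molar ratios of 0:100, 1:5, 1:2 or 1:1. Samples were degassed under vacuum and scanned by DSC from 20 to 60 °C at 10 °C/h. The pre-transition and main transition (Tm) temperatures were read from the thermograms and compared with the additive-free lipid.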

[3] = tested on: Lipid bilayer; test: Binding affinity to dipalmitoyl phosphatidyl choline lipid bilayer assessed as decrease in pre-transition temperature at compound to lipid molar ratio of 1:5 by DSC technique
How it was run: as §1

[4] = (§2) Antifertility activity against goat epididymis sperm cells assessed as loss of sperm motility at 1.25 mM by Sander-Cramer test; type: functional, Capra hircus
How it was run: (§3)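 Sperm came from the cauda epididymis of goats. Tissue pieces were allowed to settle out, and the cells were washed, pelleted and resuspended in buffer. Cells were diluted in Dulbecco buffer (control) or in 1.25 mM drug solution. Motility was scored by the Sander-Cramer method, examining at least six microscope fields per slide at 1 h and 2 h of incubation.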

[5] = tested on: Sperm; test: Antifertility activity against goat epididymis sperm cells assessed as inhibition of sperm motility at 1.25 mM after 1 hr by Sander-Cramer test; type: functional; details: Capra hircus
How it was run: as §3

[6] = tested on: Lipid bilayer; test: Binding affinity to dipalmitoyl phosphatidyl choline lipid bilayer assessed as decrease in main transition temperature at compound to lipid molar ratio of 1:1 by DSC technique
How it was run: as §1

[7] = tested on: Lipid bilayer; test: Binding affinity to dipalmitoyl phosphatidyl choline lipid bilayer assessed as decrease in main transition temperature at compound to lipid molar ratio of 1:5 by DSC technique
How it was run: as §1

[8] = tested on: Lipid bilayer; test: Binding affinity to dipalmitoyl phosphatidyl choline lipid bilayer assessed as decrease in main transition temperature by DSC technique
[9] = tested on: Sperm; test: as §2; type: functional; details: Capra hircus
How it was run: as §3

| Structure (SMILES) | Activity [1] | Activity [2] | Activity [3] | Activity [4] | inhibition [5] | Tm [6] | Tm [7] | Tm [8] | inhibition [9] |
| --- | --- | --- | --- | --- | --- | --- | --- | --- | --- |
| CCOC(=O)C1=C(C)NC(C)=C(C(=O)OCC)C1c1ccccc1 | Active | Active | Active | 25% |  |  |  |  |  |
| O=C(O)c1cc(/N=N/c2ccc(S(=O)(=O)Nc3ccccn3)cc2)ccc1O | Active | Active | Active |  |  |  |  |  |  |
| COC(=O)C1=C(C)NC(C)=C(C(=O)OC)C1c1ccccc1[N+](=O)[O-] | Active | Active | Active |  |  |  |  |  |  |
| CCOC(=O)C1=C(C)NC(C)=C(C(=O)OCC)C1c1ccc(O)cc1 | Active | Active | Active |  | Active | 4.25 °C | 4.25 °C | 4.25 °C |  |
| CCOC(=O)C1=C(C)NC(C)=C(C(=O)OCC)C1c1ccccc1O | Active | Active | Active |  |  |  |  |  | Active |
| CCOC(=O)C1=C(C)NC(C)=C(C(=O)OCC)C1c1ccc(Cl)cc1 | Active | Active | Active | 25% |  |  |  |  |  |
